Assay results of several laboratories.
Lines come from different studies, so protocols differ.
Target: Phosphatidylinositol 4-phosphate 3-kinase C2 domain-containing subunit beta (PIK3C2B, Homo sapiens, UniProt O00750)

CC#CC(=O)N1CCC[C@H]1c1nc(-c2ccc(C(=O)Nc3ccccn3)cc2)c2c(N)nccn12 — inhibition (enzyme activity, inhibitor; 1 µM): 0%
N#Cc1ccc(NC(=O)Nc2ccccc2)cc1 — remaining binding (cell-free assay, competition with immobilised ligand; 25 µM): 79%
C1=C/COCc2cc(ccc2OCCN2CCCC2)Nc2nccc(n2)-c2cccc(c2)COC/1 — remaining binding (binding; 0.1 µM): 87%
C=CC(=O)N1CCC([C@@H]2CCNc3c(C(N)=O)c(-c4ccc(Oc5ccccc5)cc4)nn32)CC1 — inhibition (enzyme activity, inhibitor; 1 µM): 0%
C[C@H]1CC[C@H](n2c3cnccc3c3cnc(Nc4ccc5c(n4)CCN(C(=O)CO)C5)nc32)CC1 — remaining signal (cell-free assay; 1 µM): 100%
C#Cc1cnc(Nc2ccnc(CO)c2)nc1Nc1ccccc1S(C)(=O)=NC#N (centres unmarked) — remaining signal (cell-free assay; 1 µM): 100%
CN1CCN(C(=O)c2ccc(NC(=O)Nc3ccc(N(C)c4ccnc(Nc5ccc(CS(C)(=O)=O)cc5)n4)cc3)cc2)CC1 — remaining binding (binding; 1 µM): 100%
CCCCC(=O)Nc1ccc(-c2ccc3ncn(CCC)c(=O)c3c2)cn1 — remaining binding (binding, competition with immobilised ligand; 0.5 µM): 100%
